Measured values reported in ChEMBL document CHEMBL3414508, “A few atoms make the difference: synthetic, CD, NMR and computational studies on antiviral and antibacterial activities of glycopeptide antibiotic aglycon derivatives” (Eur J Med Chem, 2015).
In brackets after ≈: the same amount, converted by molar mass.

Key:
[1] = Cytotoxicity against MDCK cells after 72 hrs by microscopic analysis; assay type: cell-based, Canis lupus familiaris; settings: dog
Procedure, shortened: (§1)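 Uninfected MDCK cultures were run in parallel with serial compound dilutions for 72 h at 35°C. MCC is the concentration producing minimal changes in cell morphology, judged by microscopy. […] Means of 2 to 5 independent tests.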

[2] = Cytotoxicity against MDCK cells after 72 hrs by MTS assay; assay type: cell-based, Canis lupus familiaris; settings: dog; procedure, shortened: as §1
[3] = Antiviral activity against Influenza A virus (A/Hong Kong/7/1987(H3N2)) infected in MDCK cells assessed as reduction of virus-induced cytopathic effect after 72 hrs by microscopic analysis; assay type: functional, cell-based
Procedure, shortened: (§2)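 Subconfluent MDCK cultures given serial compound dilutions together with virus at MOI 0.0004 PFU/cell. Incubation 72 h at 35°C. […] Means of 2 to 5 independent tests.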

[4] = Antiviral activity against Influenza A virus (A/Hong Kong/7/1987(H3N2)) infected in MDCK cells assessed as cell viability after 72 hrs by MTS assay; assay type: functional, cell-based; procedure, shortened: as §2
Influenza B virus [5] = experiment: Antiviral activity against Influenza B virus (B/Hong Kong/05/1972) infected in MDCK cells assessed as reduction of virus-induced cytopathic effect after 72 hrs by microscopic analysis; assay type: functional, cell-based; settings: B/Hong Kong/05/1972, MDCK; procedure, shortened: as §2
Influenza B virus [6] = experiment: Antiviral activity against Influenza B virus (B/Hong Kong/05/1972) infected in MDCK cells assessed as cell viability after 72 hrs by MTS assay; assay type: functional, cell-based; settings: B/Hong Kong/05/1972, MDCK; procedure, shortened: as §2
Influenza A virus [7] = experiment: Antiviral activity against Influenza A virus (A/Puerto Rico/8/34(H1N1)) infected in MDCK cells assessed as cell viability after 72 hrs by MTS assay; assay type: functional, organism-based, A/Puerto Rico/8/1934(H1N1); procedure, shortened: as §2
Influenza A virus [8] = experiment: Antiviral activity against Influenza A virus (A/Puerto Rico/8/34(H1N1)) infected in MDCK cells assessed as reduction of virus-induced cytopathic effect after 72 hrs by microscopic analysis; assay type: functional, organism-based; settings: A/Puerto Rico/8/1934(H1N1)
Procedure, shortened: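 Subconfluent MDCK cultures given serial compound dilutions together with virus at MOI 0.0004 PFU/cell. Incubation 72 h at 35°C. Means of 2 to 5 independent tests.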

Bacillus spizizenii = experiment: Antibacterial activity against Bacillus subtilis ATCC 6633 by broth microdilution method; assay type: functional
Staphylococcus aureus [9] = experiment: Antibacterial activity against methicillin-sensitive Staphylococcus aureus ATCC 29213 by broth microdilution method; assay type: functional
Staphylococcus aureus [10] = experiment: Antibacterial activity against methicillin-resistant Staphylococcus aureus ATCC 33591 by broth microdilution method; assay type: functional
[11] = test system: Staphylococcus epidermidis; experiment: Antibacterial activity against Staphylococcus epidermidis expressing mecA by broth microdilution method; assay type: functional
[12] = test system: Staphylococcus epidermidis; experiment: Antibacterial activity against biofilm producing Staphylococcus epidermidis ATCC 35984 by broth microdilution method; assay type: functional
Enterococcus faecalis [13] = experiment: Antibacterial activity against Enterococcus faecalis ATCC 29212 by broth microdilution method; assay type: functional
Enterococcus faecalis [14] = experiment: Antibacterial activity against VanB+ Enterococcus faecalis ATCC 51299 by broth microdilution method; assay type: functional
Enterococcus faecalis [15] = experiment: Antibacterial activity against VanA+ Enterococcus faecalis 15376 by broth microdilution method; assay type: functional
[16] = Influenza A virus, A/Puerto Rico/8/1934(H1N1), MDCK, 72 h

Structure (SMILES) | MCC at 72 h [1] [µM] | CC50 at 72 h [2] [µM] | EC50 [3] [µM] | EC50 [4] [µM] | EC50 (Influenza B virus [5]) [µM] | EC50 (Influenza B virus [6]) [µM] | EC50 (Influenza A virus [7]; [16]) [µM] | EC50 (Influenza A virus [8]) [µM] | MIC (Bacillus spizizenii) [µg/mL] | MIC (Staphylococcus aureus [9]) [µg/mL] | MIC (Staphylococcus aureus [10]) [µg/mL] | MIC [11] [µg/mL] | MIC [12] [µg/mL] | MIC (Enterococcus faecalis [13]) [µg/mL] | MIC (Enterococcus faecalis [14]) [µg/mL] | MIC (Enterococcus faecalis [15]) [µg/mL] | EC50 (Influenza A virus [7]; mdck) [µM]
COC(=O)[C@H]1NC(=O)[C@H]2NC(=O)[C@H](NC(=O)[C@@H]3NC(=O)[C@H]4NC(=O)[C@H](NC(=O)[C@H](N)c5ccc(O)c(c5)Oc5cc4cc(O)c5C)[C@H](O)c4ccc(cc4)Oc4cc3cc(c4O)Oc3ccc(cc3)[C@H]2O)c2ccc(O)c(c2)-c2c(O)cc(O)cc21 | 81 | 44 | 4.6 | 2.5 | 5.1 | 5.4 |  |  |  |  |  |  |  |  |  |  | 
CC(=O)N[C@H]1[C@H](O[C@@H]2c3ccc(c(Cl)c3)Oc3cc4cc(c3O)Oc3ccc(cc3Cl)C[C@H]3NC(=O)[C@H](N)c5ccc(O)c(c5)Oc5cc(O)cc(c5)[C@H](NC3=O)C(=O)N[C@H]4C(=O)N[C@H]3C(=O)N[C@@H]2C(=O)N[C@H](C(=O)O)c2cc(O)cc(O)c2-c2cc3ccc2O)O[C@H](CO)[C@@H](O)[C@@H]1O | ≥ 100 | > 100 | 17 | 34 | > 100 | > 100 | 43 |  |  |  |  |  |  |  |  |  | 
COC(=O)[C@H]1NC(=O)[C@H]2NC(=O)[C@H](NC(=O)[C@@H]3NC(=O)[C@H]4NC(=O)[C@H](NC(=O)[C@H](Nc5c(NCc6ccc(-c7ccccc7)cc6)c(=O)c5=O)c5ccc(O)c(c5)Oc5cc4cc(O)c5C)[C@H](O)c4ccc(cc4)Oc4cc3cc(c4O)Oc3ccc(cc3)[C@H]2O)c2ccc(O)c(c2)-c2c(O)cc(O)cc21 [listing 1 of 2 here] | 20 | 39 | 0.15 | ≤ 0.42 | 0.84 | 1 | 0.21 | 0.15 |  |  |  |  |  |  |  |  | 
COC(=O)[C@H]1NC(=O)[C@H]2NC(=O)[C@H](NC(=O)[C@@H]3NC(=O)[C@H]4NC(=O)[C@H](NC(=O)[C@H](Nc5c(NCc6ccc(-c7ccccc7)cc6)c(=O)c5=O)c5ccc(O)c(c5)Oc5cc4cc(O)c5C)[C@H](O)c4ccc(cc4)Oc4cc3cc(c4O)Oc3ccc(cc3)[C@H]2O)c2ccc(O)c(c2)-c2c(O)cc(O)cc21 [listing 2 of 2 here] |  |  |  |  |  |  |  |  | 2 (≈ 1.39 µM) | 1 (≈ 0.697 µM) | 8 (≈ 5.57 µM) | 2 (≈ 1.39 µM) | 2 (≈ 1.39 µM) | 1 (≈ 0.697 µM) | 8 (≈ 5.57 µM) |  | 
CC(=O)N[C@H]1[C@H](O[C@@H]2c3ccc(c(Cl)c3)Oc3cc4cc(c3O)Oc3ccc(cc3Cl)C[C@H]3NC(=O)[C@H](Nc5c(NCc6ccc(-c7ccccc7)cc6)c(=O)c5=O)c5ccc(O)c(c5)Oc5cc(O)cc(c5)[C@H](NC3=O)C(=O)N[C@H]4C(=O)N[C@H]3C(=O)N[C@@H]2C(=O)N[C@H](C(=O)O)c2cc(O)cc(O)c2-c2cc3ccc2O)O[C@H](CO)[C@@H](O)[C@@H]1O [listing 1 of 2 here] | 0.8 | 6.5 | > 100 | > 100 | > 100 | > 100 | > 100 | > 100 |  |  |  |  |  |  |  |  | 
CC(=O)N[C@H]1[C@H](O[C@@H]2c3ccc(c(Cl)c3)Oc3cc4cc(c3O)Oc3ccc(cc3Cl)C[C@H]3NC(=O)[C@H](Nc5c(NCc6ccc(-c7ccccc7)cc6)c(=O)c5=O)c5ccc(O)c(c5)Oc5cc(O)cc(c5)[C@H](NC3=O)C(=O)N[C@H]4C(=O)N[C@H]3C(=O)N[C@@H]2C(=O)N[C@H](C(=O)O)c2cc(O)cc(O)c2-c2cc3ccc2O)O[C@H](CO)[C@@H](O)[C@@H]1O [listing 2 of 2 here] |  |  |  |  |  |  |  |  | 4 (≈ 2.4 µM) | 1 (≈ 0.601 µM) | 4 (≈ 2.4 µM) | 1 (≈ 0.601 µM) | 1 (≈ 0.601 µM) | 4 (≈ 2.4 µM) | 8 (≈ 4.81 µM) | 256 (≈ 154 µM) | 
COC(=O)[C@H]1NC(=O)[C@H]2NC(=O)[C@H](NC(=O)[C@@H]3NC(=O)[C@H]4NC(=O)[C@@H](Cc5ccc(c(Cl)c5)Oc5cc3cc(c5O)Oc3ccc(cc3Cl)[C@H]2O[C@@H]2O[C@H](CO)[C@@H](O)[C@H](O)[C@H]2NC(C)=O)NC(=O)[C@H](N)c2ccc(O)c(c2)Oc2cc(O)cc4c2)c2ccc(O)c(c2)-c2c(O)cc(O)cc21 | 100 | > 100 | > 100 | > 100 | > 100 | > 100 | > 100 | > 100 |  |  |  |  |  |  |  |  | 
COC(=O)[C@H]1NC(=O)[C@H]2NC(=O)[C@H](NC(=O)[C@@H]3NC(=O)[C@H]4NC(=O)[C@@H](Cc5ccc(c(Cl)c5)Oc5cc3cc(c5O)Oc3ccc(cc3Cl)[C@H]2O[C@@H]2O[C@H](CO)[C@@H](O)[C@H](O)[C@H]2NC(C)=O)NC(=O)[C@H](Nc2c(OC)c(=O)c2=O)c2ccc(O)c(c2)Oc2cc(O)cc4c2)c2ccc(O)c(c2)-c2c(O)cc(O)cc21 | 100 | > 100 | > 100 | > 100 | > 100 | > 100 | > 100 | > 100 |  |  |  |  |  |  |  |  | 
COC(=O)[C@H]1NC(=O)[C@H]2NC(=O)[C@H](NC(=O)[C@@H]3NC(=O)[C@H]4NC(=O)[C@@H](Cc5ccc(c(Cl)c5)Oc5cc3cc(c5O)Oc3ccc(cc3Cl)[C@H]2O[C@@H]2O[C@H](CO)[C@@H](O)[C@H](O)[C@H]2NC(C)=O)NC(=O)[C@H](Nc2c(NCc3ccc(-c5ccccc5)cc3)c(=O)c2=O)c2ccc(O)c(c2)Oc2cc(O)cc4c2)c2ccc(O)c(c2)-c2c(O)cc(O)cc21 | 20 | 58 | > 100 | > 100 | > 100 | > 100 | > 100 | > 100 |  |  |  |  |  |  |  |  | 
COc1c(N[C@H]2C(=O)N[C@@H]3Cc4ccc(c(Cl)c4)Oc4cc5cc(c4O)Oc4ccc(cc4Cl)[C@@H](O)[C@@H]4NC(=O)[C@H](NC(=O)[C@@H]5NC(=O)[C@@H](NC3=O)c3cc(O)cc(c3)Oc3cc2ccc3O)c2ccc(O)c(c2)-c2c(O)cc(O)cc2[C@@H](C(=O)O)NC4=O)c(=O)c1=O | 100 | 49 | > 100 | > 100 | > 100 | > 100 | > 100 | > 100 |  |  |  |  |  |  |  |  | 
O=C1N[C@H]2C(=O)N[C@H]3C(=O)N[C@H](C(=O)N[C@H](C(=O)O)c4cc(O)cc(O)c4-c4cc3ccc4O)[C@H](O)c3ccc(c(Cl)c3)Oc3cc2cc(c3O)Oc2ccc(cc2Cl)C[C@H]2NC(=O)[C@H](Nc3c(NCc4ccc(-c5ccccc5)cc4)c(=O)c3=O)c3ccc(O)c(c3)Oc3cc(O)cc(c3)[C@@H]1NC2=O | 20 | 11 | > 100 | > 100 | > 100 | > 100 | > 100 | > 100 |  |  |  |  |  |  |  |  | 
COC(=O)[C@H]1NC(=O)[C@H]2NC(=O)[C@H](NC(=O)[C@@H]3NC(=O)[C@H]4NC(=O)[C@@H](Cc5ccc(c(Cl)c5)Oc5cc3cc(c5O)Oc3ccc(cc3Cl)[C@H]2O)NC(=O)[C@H](Nc2c(NCc3ccc(-c5ccccc5)cc3)c(=O)c2=O)c2ccc(O)c(c2)Oc2cc(O)cc4c2)c2ccc(O)c(c2)-c2c(O)cc(O)cc21 | 4 | 7.6 | > 100 | > 100 | > 100 | > 100 | > 100 | > 100 |  |  |  |  |  |  |  |  | 
COC(=O)[C@H]1NC(=O)[C@H]2NC(=O)[C@H](NC(=O)[C@@H]3NC(=O)[C@H]4NC(=O)[C@@H](Cc5ccc(cc5)Oc5cc3cc(c5O)Oc3ccc(cc3)[C@H]2O)NC(=O)[C@H](Nc2c(NCc3ccc(-c5ccccc5)cc3)c(=O)c2=O)c2ccc(O)c(c2)Oc2cc(O)cc4c2)c2ccc(O)c(c2)-c2c(O)cc(O)cc21 | 16 | 20 | 0.52 | 0.7 | > 100 | > 100 | 0.58 | 0.67 |  |  |  |  |  |  |  |  | 
NC12CC3CC(CC(C3)C1)C2 [AMANTADINE] | > 500 | > 500 | 2 | 1.8 | > 500 | > 500 | 453 |  |  |  |  |  |  |  |  |  | 
NC(=O)c1ncn([C@@H]2O[C@H](CO)[C@@H](O)[C@H]2O)n1 [RIBAVIRIN] | > 100 | > 100 | 12 | 12 | 7 | 3.4 |  |  |  |  |  |  |  |  |  |  | 8.9
CC(N)C12CC3CC(CC(C3)C1)C2 (stereo not given) [RIMANTADINE] | > 500 | > 500 | 4 | 1.1 | > 500 | > 500 | 15 | 4 |  |  |  |  |  |  |  |  | 
N[C@H]1C(=O)N[C@@H]2Cc3ccc(c(Cl)c3)Oc3cc4cc(c3O)Oc3ccc(cc3Cl)[C@@H](O)[C@@H]3NC(=O)[C@H](NC(=O)[C@@H]4NC(=O)[C@@H](NC2=O)c2cc(O)cc(c2)Oc2cc1ccc2O)c1ccc(O)c(c1)-c1c(O)cc(O)cc1[C@@H](C(=O)O)NC3=O [TEICOPLANIN AGLYCON] | 100 | > 100 | > 100 | > 100 | > 100 | > 100 | > 100 | > 100 |  |  |  |  |  |  |  |  | 
